# Assay results from different studies.
# Protocols differ between the studies behind these lines.
# Effect on: enzyme activity
# Action: inhibitor
# FGFR1: Fibroblast growth factor receptor 1 (FGFR1, Homo sapiens, UniProt P11362)
Structure (SMILES),target,assay,conditions,remaining activity
O=C(Nc1cnn(-c2csc(C(=O)NC3COC3)c2)c1)Nc1c(F)cccc1Cl,FGFR1,,5 µM,91.4%
CCN(CC)CCNC(=O)c1c(C)[nH]c(/C=C2\C(=O)Nc3ccc(F)cc32)c1C,FGFR1,,0.1 µM,79%
Cc1sc(C(=O)NC2COC2)cc1-n1cc(NC(=O)Nc2c(F)cccc2Cl)cn1,FGFR1,,10 µM,114%
Cc1[nH]c(/C=C2\C(=O)Nc3ccc(F)cc32)c(C)c1C(=O)N[C@H]1CCN(C(=O)N(C)C)C1,FGFR1,,0.1 µM,122%
FC(F)c1nc2ccccc2n1-c1nc(N2CCOCC2)nc(N2CCOCC2)n1,FGFR1,,10 µM,102%
COc1cc(Cl)c(C(=O)N[C@@H](CN[C@H]2CC[C@@H](N)CC2)Cc2ccc(C#N)cc2)cc1-c1ccc(CN[C@H](C)c2ccc(C)cc2)o1,FGFR1,,1 µM,94%
Nc1nc(NC2CCCCC2)sc1C(=O)c1ccccc1,FGFR1,,10 µM,97%
CC(C)(C)c1nc2c(s1)c1nc(N)ncc1c1ccc(NS(=O)(=O)c3c(F)cccc3F)c(F)c12,FGFR1,radiometric,1 µM,90%
COc1cc(Nc2cnc(C#N)c(O[C@H](C)CN(C)C)n2)ncc1-c1cnn(C)c1,FGFR1,radiometric,10 µM,39%
CCCOc1ccc(OC)c(F)c1C(=O)c1ccc(C(=O)N[C@@H]2CNC[C@H]2NC(=O)c2ccc3[nH]ncc3c2)cc1,FGFR1,,10 µM,28%
Nc1nc(Nc2ccccc2)sc1C(=O)c1c(F)cccc1F,FGFR1,,10 µM,64%
Cc1cnc(NC2CCOCC2)nc1-n1cnc(C(=O)NC(CN)c2cc(F)cc(Cl)c2)c1 (stereo not drawn),"Fibroblast growth factor receptor 1 (FGFR1, Homo sapiens, UniProt P11362, V561M)",radiometric,1 µM,104%
